Measured values from PubChem BioAssay.
Calls of active or inactive are those of the source.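 Rule for the calls, unless noted: active = GFP response above 150% of the DMSO level; inconclusive = fewer than 70 events counted for a yeast strain; inactive = the rest.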

Experiments:
[1] = hit retest on RPL19A-GFP reporter strain – cell-based, S. cerevisiae, flow cytometry, cherry picks, mother/daughter gates, confirmation (AID 2270;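 active = GFP response below 50% of the DMSO control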); details: 3 h, at 10 µM, stronger effect = lower value, 100 = same GFP as DMSO wells
[2] = yeast TOR pathway reporter LAP4-GFP change – cell-based, cherry picks, flow cytometry, mother/daughter gates, confirmation (AID 2271;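 active = GFP response above 150% of the DMSO control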;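 note: ratio of sample to DMSO plate mean so 100% equals DMSO level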); details: S. cerevisiae LAP4-GFP strain, 3 h, at 10 µM, stronger effect = higher value, 100 means same as DMSO control
Summary of the method: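 System: GFP-fusion yeast strain; Incubation: compound exposure 3 h at 30 °C, end-over-end rotation; Measured by: GFP by flow cytometry; Read-out: median GFP fluorescence as percent of plate-mean DMSO wells; Medium: synthetic complete (SC) yeast growth medium; Compound: single test-compound dose, 10 µM final; Benchmarks: DMSO-only negative wells, rapamycin 400 ng/mL positive wells.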

[3] = TOR pathway reporter MEP2-GFP, retest of hits – S. cerevisiae, flow cytometry GFP, cherry picks, confirmation (AID 2272;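 active = GFP response above 150% of the DMSO control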;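 note: ratio of well signal to plate DMSO mean so 100% equals DMSO level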); details: S. cerevisiae MEP2-GFP strain, 3 h, at 10 µM, stronger effect = higher value
[4] = yeast AGP1-GFP fluorescence change, single-dose – cell-based, flow cytometry, S. cerevisiae, cherry picks, confirmation (AID 2273);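 note: median GFP channel fluorescence over the whole cell population gate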; details: S. cerevisiae AGP1-GFP strain, 3 h, at 10 µM
[5] = TOR pathway CIT2 reporter hit retest – S. cerevisiae, GFP fusion, cherry picks, mother/daughter gates, confirmation (AID 2274); details: S. cerevisiae CIT2-GFP strain, flow cytometry, 3 h, at 10 µM, stronger effect = higher value
[6] = measured here: daughter cell gate
[7] = measured here: mother cell gate
[8] = measured here: daughter cell gate response
[9] = measured here: mother cell gate response

Structure (SMILES) | GFP response vs DMSO [1] | GFP response vs DMSO [1, 6] [%] | GFP response vs DMSO [1, 7] [%] | GFP response relative to DMSO [2] | GFP response relative to DMSO [2, 8] [%] | GFP response relative to DMSO [2, 9] [%] | GFP response vs DMSO [3] | GFP response, % of DMSO [4] | GFP response, % of DMSO [5] | GFP response, % of DMSO [5, 6] [%] | GFP response, % of DMSO [5, 7] [%]
Cc1cccc2c1NC(=O)/C2=C\C(=O)c1cccs1 | 97.2% (inactive) | 91.1 | 89.1 | 164% (active) | 148 | 160 | 104% (inactive) | 107% (inactive) | 92.6% (inactive) | 99.7 | 83.7
O=C(NNC(=S)NC(=O)C12CC3CC(CC(C3)C1)C2)c1ccncc1 | 109% (inactive) | 115 | 106 | 137% (inactive) | 125 | 136 | 112% (inactive) | 97.3% (inactive) | 115% (inactive) | 124 | 106
CCc1nnc(NC(=O)c2ccc(S(=O)(=O)N(CCOC)CCOC)cc2)o1 | 95% (inactive) | 94.4 | 96.2 | 91.5% (inactive) | 96 | 90.8 | 96.2% (inactive) | 97.8% (inactive) | 99.7% (inactive) | 101 | 101
COCCN(CCOC)S(=O)(=O)c1ccc(C(=O)Nc2nnc(C)o2)cc1 | 100% (inactive) | 100 | 101 | 99.5% (inactive) | 97.5 | 98.4 | 99% (inactive) | 100% (inactive) | 102% (inactive) | 103 | 101
O=C(c1ccc([N+](=O)[O-])o1)N(Cc1nnc(-c2ccccc2Cl)o1)C1CC1 | 99.4% (inactive) | 100 | 99.5 | 98.2% (inactive) | 99.1 | 98.4 | 99% (inactive) | 101% (inactive) | 98.8% (inactive) | 101 | 96.8
C=CCOc1ccc(C(=O)/C=C2/C(=O)Nc3ccccc32)cc1 | 97.6% (inactive) | 93.6 | 97.2 | 113% (inactive) | 108 | 117 | 111% (inactive) | 112% (inactive) | 95.2% (inactive) | 93.2 | 93.4
COC(CNC(=O)c1ccc2c3c(onc13)-c1ccccc1C2=O)OC | 99.9% (inactive) | 103 | 95.8 | 188% (active) | 170 | 189 | 120% (inactive) | 86% (inactive) | 91.3% (inactive) | 98.1 | 83.7
COC(=O)c1ccc(CS(=O)(=O)c2ccc(F)cc2)o1 | 97.8% (inactive) | 98.1 | 95.9 | 98.9% (inactive) | 99 | 98.4 | 103% (inactive) | 102% (inactive) | 100% (inactive) | 99.3 | 98.2
O=C(Nc1ccc(NC(=O)c2cc3ccccc3o2)cc1)c1ccc2c(c1)OCCO2 | 103% (inactive) | 101 | 102 | 97% (inactive) | 95.9 | 97.3 | 103% (inactive) | 98.6% (inactive) | 105% (inactive) | 99.2 | 107
COc1ccc(-c2noc(CCCC(=O)NCCc3ccccc3)n2)cc1OC | 99.3% (inactive) | 97.3 | 97.3 | 100% (inactive) | 101 | 101 | 103% (inactive) | 100% (inactive) | 101% (inactive) | 101 | 100
COc1cc(/C=C/c2ccc3c(Br)cc(Br)c(O)c3n2)ccc1O | 101% (inactive) | 107 | 102 | 107% (inactive) | 106 | 108 | 108% (inactive) | 98.6% (inactive) | 99.7% (inactive) | 105 | 89.8
COc1ccc(-c2nn(-c3ccccc3)cc2C(=O)NC(=S)NNC(=O)c2ccncc2)cc1 | 100% (inactive) | 101 | 98.3 | 105% (inactive) | 108 | 105 | 101% (inactive) | 101% (inactive) | 107% (inactive) | 108 | 104
COc1ccc(N2CCN(C(=O)c3ccccc3)CC2)c([N+](=O)[O-])c1 | 101% (inactive) | 98.8 | 103 | 106% (inactive) | 104 | 108 | 107% (inactive) | 102% (inactive) | 91.5% (inactive) | 93.8 | 96.8
COc1cc(NC(=O)C(C)C)ccc1NC(=O)c1cc2ccccc2o1 | 102% (inactive) | 99.8 | 103 | 92.6% (inactive) | 92.5 | 94.2 | 102% (inactive) | 97.8% (inactive) | 103% (inactive) | 101 | 104
C=CCNC(=O)/C(C#N)=C/c1c(N2CC(C)OC(C)C2)nc2ccccn2c1=O (stereo not drawn) | 98.8% (inactive) | 99.5 | 98.4 | 102% (inactive) | 100 | 105 | 102% (inactive) | 100% (inactive) | 96.5% (inactive) | 98.1 | 94.4
COc1ccc2cc(-c3cc(C(=O)O)c4ccccc4n3)ccc2c1 | 98.6% (inactive) | 95.9 | 98.2 | 99.8% (inactive) | 100 | 101 | 107% (inactive) | 96.5% (inactive) | 145% (inactive) | 128 | 152
COC(=O)c1ccc(N2C(=O)CC(SCCN)C2=O)cc1 (stereo not drawn) | 98.7% (inactive) | 100 | 98.4 | 98.9% (inactive) | 102 | 100 | 101% (inactive) | 103% (inactive) | 100% (inactive) | 103 | 99.3
Cc1onc(-c2c(Cl)cccc2Cl)c1NC(=O)NNc1c(Cl)cncc1Cl | 99.8% (inactive) | 99.4 | 99.2 | 103% (inactive) | 102 | 100 | 100% (inactive) | 97.2% (inactive) | 99.7% (inactive) | 101 | 97.3
CC(=O)SC(C[N+](=O)[O-])c1cn(C(C)=O)c2ccccc12 (stereo not drawn) | 98.6% (inactive) | 102 | 90.1 | 242% (active) | 216 | 236 | 96.8% (inactive) | 98% (inactive) | 94.4% (inactive) | 97.4 | 88.2
COc1cc(NC(=O)c2cccc(F)c2)ccc1NC(=O)c1cc2ccccc2o1 | 97.8% (inactive) | 98.3 | 97.6 | 98.8% (inactive) | 99.3 | 97.5 | 102% (inactive) | 101% (inactive) | 97.8% (inactive) | 98.3 | 95.6
Cc1ccc(C(=O)O)cc1N1C(=O)c2cccc3cc(Br)cc(c23)C1=O | 101% (inactive) | 98.6 | 100 | 102% (inactive) | 99.1 | 105 | 103% (inactive) | 101% (inactive) | 97.3% (inactive) | 97.4 | 98.1
CCC(C)(C)n1nnnc1C(c1ccc(O)c(OC)c1)N1CCc2ccccc2C1 (stereo not drawn) | 100% (inactive) | 99.6 | 97.6 | 117% (inactive) | 99.3 | 117 | 99.5% (inactive) | 117% (inactive) | 108% (inactive) | 108 | 105
Cc1ccc(CN2CCSc3sccc3C2=O)cc1 | 84.4% (inactive) | 83.1 | 85.5 | 142% (inactive) | 130 | 145 | 96.8% (inactive) | 97.1% (inactive) | 75.5% (inactive) | 72.1 | 76
